Data as given in ChEMBL document CHEMBL2311431, “Synthesis and biological evaluation of some 5-arylidene-2-(1,3-thiazol-2-ylimino)-1,3-thiazolidin-4-ones as dual anti-inflammatory/antimicrobial agents” (Bioorg Med Chem, 2013).
In brackets after ≈: the same amount, converted by molar mass.

Legend:
Aspergillus flavus [1] = assay: Fungicidal activity against Aspergillus flavus ATCC 9643 after 72 hrs by serial subcultivation method; type: functional; settings: ATCC 9643, 72 h
Trichoderma viride [2] = assay: Antifungal activity against Trichoderma viride IAM 5061 after 72 hrs by serial dilution technique; type: functional; settings: IAM 5061, 72 h
Procedure, shortened: (§1)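 Serial dilution in malt broth; compounds from 1 mg/ml stocks in 5% DMSO; 72 h at 28 °C. MIC is the lowest concentration with no visible growth under a binocular microscope. Run in duplicate, repeated three times.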

Micrococcus flavus [3] = assay: Bactericidal activity against Micrococcus flavus ATCC 10240 after 72 hrs by serial subcultivation method; type: functional; settings: ATCC 10240, 72 h
Talaromyces funiculosus [4] = assay: Antifungal activity against Penicillium funiculosum ATCC 36839 after 72 hrs by serial dilution technique; type: functional; settings: ATCC 36839, 72 h; procedure, shortened: as §1
Aspergillus fumigatus [5] = assay: Fungicidal activity against Aspergillus fumigatus after 72 hrs by serial subcultivation method; type: functional
Pseudomonas aeruginosa [6] = assay: Antibacterial activity against Pseudomonas aeruginosa ATCC 27853 after 24 hr by microdilution test; type: functional; settings: ATCC 27853, 24 h
Procedure, shortened: (§2)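 Broth microdilution in LB medium, about 1.0×10^4 cfu per well; compounds from 1 mg/ml stocks in 5% DMSO. Incubated 24 h. MIC is the lowest concentration with no visible growth under a binocular microscope. Run in duplicate, repeated three times.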

Aspergillus flavus [7] = assay: Antifungal activity against Aspergillus flavus ATCC 9643 after 72 hrs by serial dilution technique; type: functional; settings: ATCC 9643, 72 h; procedure, shortened: as §1
Aspergillus niger [8] = assay: Fungicidal activity against Aspergillus niger ATCC 6275 after 72 hrs by serial subcultivation method; type: functional; settings: ATCC 6275, 72 h
Staphylococcus aureus [9] = assay: Bactericidal activity against Staphylococcus aureus ATCC 6538 after 72 hrs by serial subcultivation method; type: functional; settings: ATCC 6538, 72 h
Bacillus cereus [10] = assay: Bactericidal activity against Bacillus cereus clinical isolate after 72 hrs by serial subcultivation method; type: functional
Micrococcus flavus [11] = assay: Antibacterial activity against Micrococcus flavus ATCC 10240 after 24 hr by microdilution test; type: functional; settings: ATCC 10240, 24 h; procedure, shortened: as §2
Penicillium ochrochloron [12] = assay: Antifungal activity against Penicillium ochrochloron ATCC 9112 after 72 hrs by serial dilution technique; type: functional; settings: ATCC 9112, 72 h; procedure, shortened: as §1
Talaromyces funiculosus [13] = assay: Fungicidal activity against Penicillium funiculosum ATCC 36839 after 72 hrs by serial subcultivation method; type: functional; settings: ATCC 36839, 72 h
Mus musculus [14] = assay: Antiinflammatory activity in AKR mouse assessed as inhibition of carrageenan-induced paw edema at 0.01 mmol/kg, ip measured after 3.5 hrs of carrageenan-challenge; type: functional
Procedure, shortened: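 AKR mice of both sexes (pregnant females excluded), 6-10 per group, fasted during the experiment. Edema induced by intradermal 0.05 mL of 2% carrageenin into the right hind paw. Compound given at 0.01 mmol/kg ip, suspended in water with Tween-80, at the same time as carrageenin.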

Penicillium ochrochloron [15] = assay: Fungicidal activity against Penicillium ochrochloron ATCC 9112 after 72 hrs by serial subcultivation method; type: functional; settings: ATCC 9112, 72 h
Pseudomonas aeruginosa [16] = assay: Bactericidal activity against Pseudomonas aeruginosa ATCC 27853 after 72 hrs by serial subcultivation method; type: functional; settings: ATCC 27853, 72 h
Aspergillus fumigatus [17] = assay: Antifungal activity against Aspergillus fumigatus after 72 hrs by serial dilution technique; type: functional; procedure, shortened: as §1
Mus musculus [18] = assay: Acute toxicity in AKR mouse up to 0.5 mmol/kg, ip; type: organism-based; settings: in vivo
Trichoderma viride [19] = assay: Fungicidal activity against Trichoderma viride IAM 5061 after 72 hrs by serial subcultivation method; type: functional; settings: IAM 5061, 72 h
Staphylococcus aureus [20] = assay: Antibacterial activity against Staphylococcus aureus ATCC 6538 after 24 hr by microdilution test; type: functional; settings: ATCC 6538, 24 h; procedure, shortened: as §2
Aspergillus niger [21] = assay: Antifungal activity against Aspergillus niger ATCC 6275 after 72 hrs by serial dilution technique; type: functional; settings: ATCC 6275, 72 h; procedure, shortened: as §1
Listeria monocytogenes [22] = assay: Bactericidal activity against Listeria monocytogenes NCTC 7973 after 72 hrs by serial subcultivation method; type: functional; settings: NCTC 7973, 72 h
Escherichia coli [23] = assay: Antibacterial activity against Escherichia coli ATCC 35210 after 24 hr by microdilution test; type: functional; settings: ATCC 35210, 24 h; procedure, shortened: as §2
Escherichia coli [24] = assay: Bactericidal activity against Escherichia coli ATCC 35210 after 72 hrs by serial subcultivation method; type: functional; settings: ATCC 35210, 72 h
[25] = molecular target: T1, Prostaglandin G/H synthase 1 (Ovis aries, UniProt P05979); assay: (§3) Inhibition of ovine COX1 assessed as inhibition of PGF2a production by enzyme immunoassay
T1 sequence (P05979 whole entry): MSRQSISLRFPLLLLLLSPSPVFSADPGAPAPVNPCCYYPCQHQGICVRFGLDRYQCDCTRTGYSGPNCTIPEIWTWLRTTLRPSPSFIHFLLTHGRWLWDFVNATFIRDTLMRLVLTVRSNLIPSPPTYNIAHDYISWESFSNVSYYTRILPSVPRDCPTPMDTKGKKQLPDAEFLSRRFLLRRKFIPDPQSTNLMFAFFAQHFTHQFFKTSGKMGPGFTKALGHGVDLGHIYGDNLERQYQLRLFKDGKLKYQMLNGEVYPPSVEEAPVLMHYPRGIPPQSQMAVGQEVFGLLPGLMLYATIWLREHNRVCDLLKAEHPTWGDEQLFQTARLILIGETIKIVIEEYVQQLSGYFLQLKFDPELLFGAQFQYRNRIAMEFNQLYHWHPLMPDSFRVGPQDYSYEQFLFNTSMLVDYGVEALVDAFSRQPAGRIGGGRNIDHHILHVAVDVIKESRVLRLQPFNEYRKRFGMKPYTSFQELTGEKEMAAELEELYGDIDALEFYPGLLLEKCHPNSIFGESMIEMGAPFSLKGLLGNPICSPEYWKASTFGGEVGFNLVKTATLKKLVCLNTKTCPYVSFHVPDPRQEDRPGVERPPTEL
Procedure, shortened: (§4)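 Ovine COX-1 from a commercial screening kit, tested with 0.1 µM arachidonic acid, which is below the saturating level. COX-derived PGH2 is reduced by SnCl2 to PGF2a, quantified by enzyme immunoassay with a broad prostaglandin antibody. At least triplicate.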

[26] = molecular target: T2, Prostaglandin G/H synthase 1 (Ovis aries) (UniProt P05979); assay: as §3; parameters: concentration or dose not given beside the values; settings: concentration not given here; procedure, shortened: as §4
T2 sequence (whole entry): T1 sequence (P05979 whole entry)

Glycine max = assay: (§5) Inhibition of soybean lipoxygenase assessed as inhibition of sodium linolate conversion to 13-hydroperoxylinoleic acid after 4 mins by spectrophotometry
[27] = as §5; parameters: species or system Glycine max; settings: read-out: IC50
Bacillus cereus [28] = assay: Antibacterial activity against Bacillus cereus clinical isolate after 24 hr by microdilution test; type: functional; procedure, shortened: as §2
Listeria monocytogenes [29] = assay: Antibacterial activity against Listeria monocytogenes NCTC 7973 after 24 hr by microdilution test; type: functional; settings: NCTC 7973, 24 h; procedure, shortened: as §2

Row | Compound | MFC (Aspergillus flavus [1]) [µM] | MIC (Trichoderma viride [2]) [µM] | MBC (Micrococcus flavus [3]) [µM] | MIC (Talaromyces funiculosus [4]) [µM] | MFC (Aspergillus fumigatus [5]) [µM] | MIC (Pseudomonas aeruginosa [6]) [µM] | MIC (Aspergillus flavus [7]) [µM] | MFC (Aspergillus niger [8]) [µM] | MBC (Staphylococcus aureus [9]) [µM] | MBC (Bacillus cereus [10]) [µM] | MIC (Micrococcus flavus [11]) [µM] | MIC (Penicillium ochrochloron [12]) [µM] | MFC (Talaromyces funiculosus [13]) [µM] | inhibition in vivo at 10 µmol/kg (Mus musculus [14]) [%] | MFC (Penicillium ochrochloron [15]) [µM] | MBC (Pseudomonas aeruginosa [16]) [µM] | MIC (Aspergillus fumigatus [17]) [µM] | Activity (Mus musculus [18]) | MFC (Trichoderma viride [19]) [µM] | MIC (Staphylococcus aureus [20]) [µM] | further results
1 | O=C1N/C(=N\c2nccs2)S/C1=C\c1cccc(Cl)c1Cl | 56.2 (≈ 20 µg/mL) | 28.1 (≈ 10 µg/mL) | 84.2 (≈ 30 µg/mL) | 28.1 (≈ 10 µg/mL) | 70.2 (≈ 25 µg/mL) | 28.1 (≈ 10 µg/mL) | 42.1 (≈ 15 µg/mL) | 56.2 (≈ 20 µg/mL) | 84.2 (≈ 30 µg/mL) | 70.2 (≈ 25 µg/mL) | 56.2 (≈ 20 µg/mL) | 42.1 (≈ 15 µg/mL) | 56.2 (≈ 20 µg/mL) | 45 | 56.2 (≈ 20 µg/mL) | 56.2 (≈ 20 µg/mL) | 56.2 (≈ 20 µg/mL) | Non-toxic | 56.2 (≈ 20 µg/mL) | 70.2 (≈ 25 µg/mL) | MIC (Aspergillus niger [21]): 42.1 µM (≈ 15 µg/mL); MBC (Listeria monocytogenes [22]): 84.2 µM (≈ 30 µg/mL); MIC (Escherichia coli [23]): 56.2 µM (≈ 20 µg/mL); MBC (Escherichia coli [24]): 70.2 µM (≈ 25 µg/mL); IC50 [25]: 10 µM; inhibition [26]: 100%; inhibition (Glycine max): 41%; IC50 [27]: 143 µM; MIC (Bacillus cereus [28]): 56.2 µM (≈ 20 µg/mL); MIC (Listeria monocytogenes [29]): 70.2 µM (≈ 25 µg/mL)
2 | O=C1N/C(=N\c2nccs2)S/C1=C\c1cccc(F)c1 | 65.4 (≈ 20 µg/mL) | 32.7 (≈ 9.99 µg/mL) | 81.9 (≈ 25 µg/mL) | 32.7 (≈ 9.99 µg/mL) | 49.1 (≈ 15 µg/mL) | 24.6 (≈ 7.51 µg/mL) | 32.7 (≈ 9.99 µg/mL) | 65.4 (≈ 20 µg/mL) | 65.4 (≈ 20 µg/mL) | 32.7 (≈ 9.99 µg/mL) | 65.4 (≈ 20 µg/mL) | 32.7 (≈ 9.99 µg/mL) | 65.4 (≈ 20 µg/mL) | 56.6 | 65.4 (≈ 20 µg/mL) | 32.7 (≈ 9.99 µg/mL) | 32.7 (≈ 9.99 µg/mL) | Non-toxic | 65.4 (≈ 20 µg/mL) | 32.7 (≈ 9.99 µg/mL) | MIC (Aspergillus niger [21]): 32.7 µM (≈ 9.99 µg/mL); MBC (Listeria monocytogenes [22]): 98.2 µM (≈ 30 µg/mL); MIC (Escherichia coli [23]): 32.7 µM (≈ 9.99 µg/mL); MBC (Escherichia coli [24]): 65.4 µM (≈ 20 µg/mL); inhibition [26]: 42%; inhibition (Glycine max): 72%; IC50 [27]: 90 µM; MIC (Bacillus cereus [28]): 24.6 µM (≈ 7.51 µg/mL); MIC (Listeria monocytogenes [29]): 81.9 µM (≈ 25 µg/mL)
